# Hits are enriched below; roughly 4.6% of the tested compounds scored in any of these assays.
# TAAR1 antag – human TAAR1 antagonists, primary screen, Fluo-8 calcium fluorescence, CHO RD-HGA16 cells. antagonist. 1.5% of 360,000 active. Trace amine-associated receptor 1 (Homo sapiens), Q96RJ0. AID 624466, 2012. inhibition, % at 3 µM;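 active means inhibition above a per-plate cutoff, the mean inhibition of test compounds on that plate plus 3 SD, cut at about 49% in these data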;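 further: 0% = DMSO plus EC80 beta-PEA response and 100% = DMSO alone without agonist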
# Target sequence (Q96RJ0 whole entry, looked up): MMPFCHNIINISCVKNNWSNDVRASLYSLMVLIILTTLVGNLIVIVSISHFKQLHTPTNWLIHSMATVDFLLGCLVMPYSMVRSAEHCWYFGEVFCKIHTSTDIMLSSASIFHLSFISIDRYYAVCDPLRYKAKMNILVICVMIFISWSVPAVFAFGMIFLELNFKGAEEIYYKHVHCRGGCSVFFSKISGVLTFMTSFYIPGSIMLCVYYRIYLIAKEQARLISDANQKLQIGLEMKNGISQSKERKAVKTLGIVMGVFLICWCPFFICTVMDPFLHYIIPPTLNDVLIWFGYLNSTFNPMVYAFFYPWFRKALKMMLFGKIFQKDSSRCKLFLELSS
#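 Material: CHO RD-HGA16 cells bearing hTAAR1; compound dosing: one-point dosing, 3 µM nominal final; schedule: dye loading 75 min at 37 °C, then 30 min room temperature; measured by: calcium fluorescence with Fluo-8; control set: vehicle and agonist controls; replication: n of 1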
# GPR7 antag – GPR7 receptor antagonists, primary screen, cell-based, fluorescence, single concentration. GPR7-expressing cells, fluorescence antagonist assay. inhibition, % at 4.4 µM. 1.1% of 290,000 active; in the data active means inhibition above about 16%, passing the limit was not always enough;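 further: cells stimulated with the agonist NPW; 0% = agonist with vehicle and 100% = vehicle without agonist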
# TAAR1 ag – human TAAR1 agonists, primary screen, Fluo-8 calcium fluorescence, CHO RD-HGA16 cells; vehicle wells 0%, saturating PEA agonist 100%; activation, % at 3 µM; 0.99% of 360,000 active; Trace amine-associated receptor 1 (Homo sapiens), Q96RJ0;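 active means activation above the mean activation of all test compounds in the run plus 3 SD, cut at about 38% in these data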
#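 Assay system: CHO-derived RD-HGA16 cells with stable Gα16 and human TAAR1; timing: 17-24 h seeding, 75 min 37 °C dye, 30 min RT; read-out: % activation from peak over basal fluorescence ratio, DMSO-to-PEA scaled; measured by: kinetic Fluo-8 calcium fluorescence; benchmarks: low control DMSO, high control PEA (EC100); doses: 3 µM single concentration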
# CHO parental Ca – ATP-evoked calcium signal inhibitors, parental CHO, primary screen, counter-screen for OX1R antagonist project, cell-based, fluorescence, Fluo-8 calcium dye; parental CHO-K1, ATP-induced calcium, Fluo-8 fluorescence; inhibition, % at 5.6 µM; 0.63% of 330,000 active;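 active means inhibition above that plate's mean sample inhibition plus 3 SD, cut at about 26% in these data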;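 further: 0% = ATP-challenged DMSO wells and 100% = DMSO wells without ATP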
#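 Material: parental CHO cells / Compound: single nominal dose of 5.6 µM per compound / Signal: Fluo-8 fluorescence / Replicates: singlicate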
# OX1R antag-1 – antagonists of human orexin 1 receptor (OX1R). OX1R-expressing cells, FRET antagonist read-out. 1.8% of 330,000 active. Orexin/Hypocretin receptor type 1 (Homo sapiens), O43613. inhibition, % at 6.6 µM; in the data active means inhibition mostly above about 38%, no sharp cut-off; inactive means mostly below about 40%;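 further: 0% = agonist challenge alone and 100% = reference antagonist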
# Target sequence (O43613 whole entry, looked up): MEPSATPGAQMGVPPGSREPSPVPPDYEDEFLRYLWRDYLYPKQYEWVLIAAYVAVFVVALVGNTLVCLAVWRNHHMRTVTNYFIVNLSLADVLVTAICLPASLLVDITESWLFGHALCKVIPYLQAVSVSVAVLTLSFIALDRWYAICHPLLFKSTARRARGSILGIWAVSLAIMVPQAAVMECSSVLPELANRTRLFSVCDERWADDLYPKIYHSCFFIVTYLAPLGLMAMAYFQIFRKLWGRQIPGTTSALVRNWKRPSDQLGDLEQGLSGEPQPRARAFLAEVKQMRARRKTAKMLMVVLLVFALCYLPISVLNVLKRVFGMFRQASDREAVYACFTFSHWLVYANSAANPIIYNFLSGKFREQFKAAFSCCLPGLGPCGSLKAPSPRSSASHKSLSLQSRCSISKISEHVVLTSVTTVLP
# OX1R antag-2 – OX1R (HCRTR1) antagonists, primary screen, fluorescence, CHO/OX1R cells, Fluo-8 calcium, orexin A | Fluo-8 calcium fluorescence | inhibition, % at 5 µM | 0.43% of 330,000 active | AID 434989, 2010;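 active means inhibition above its plate's threshold, mean inhibition of all tested compounds on the plate plus 3 SD, cut at about 37% in these data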;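 further: 0% = orexin A challenge wells and 100% = SB-334867-A antagonist wells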
# nonsel antag count – nonselective antagonists in TAAR1 counter-screen cells, counter-screen for hTAAR1 antagonist project, cell-based, fluorescence, calcium; 77% of 2,400 active; counterscreen cell line, antagonist mode; shares compounds with TAAR1 antag; inhibition, % at 3 µM; in the data active means inhibition above about 22%;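 further: CHO-Ga16 host cells stimulated with ATP at an EC80 level; 0% = agonist EC80 plus vehicle and 100% = vehicle without agonist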
# TAAR1 ant conf – human TAAR1 antagonists, retest of hits, confirmation, cell-based, fluorescence. TAAR1-expressing cells, fluorescence antagonist read-out. 40% of 2,400 active. shares compounds with TAAR1 antag. AID 651785, 2012. inhibition, % at 3 µM; in the data active means inhibition above about 49%;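 further: CHO-Ga16 host cells challenged with agonist PEA near its EC80; 0% = agonist at EC80 plus vehicle and 100% = vehicle with no agonist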
# Ga16 ag counter – calcium activation in Ga16-expressing cells, counter-screen for TAAR1 antagonist project, cell-based, fluorescence | shares compounds with TAAR1 antag | agonist counterscreen | activation, % at 3 µM | 18% of 2,400 active | AID 651953, 2012; in the data active means activation above about 12%;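 further: 0% = vehicle wells and 100% = saturating stimulus response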
# TAAR1 ag counter – TAAR1 activation by candidate antagonists – cell-based, fluorescence, counter-screen for TAAR1 antagonist project. shares compounds with TAAR1 antag. AID 651955, 2012. activation, % at 3 µM. 2% of 2,400 active. hTAAR1 cell line, agonist mode; in the data active means activation above about 37%;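 further: CHO cells stably expressing TAAR1 with calcium dye readout; 0% = DMSO vehicle and 100% = full agonist response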
# The depositor's hits bear a star; · = no result given.
SMILES,TAAR1 antag,GPR7 antag,TAAR1 ag,CHO parental Ca,OX1R antag-1,OX1R antag-2,nonsel antag count,TAAR1 ant conf,Ga16 ag counter,TAAR1 ag counter
Nc1nc(/C=C/c2cccnc2)nc(-c2ccccc2O)n1,67.0*,-5.4,33.1,8.9,39.1,-6.7,32.4*,57.5*,14.5*,18.1
Cc1cc(C)n(CCC(=O)N/N=C/c2c(O)ccc3ccccc23)n1,-20.6,-10.0,13.7,-31.2,25.9,-38.2,·,·,·,·
COc1ccc(-c2cc(C(=O)NCc3ccco3)c3ccccc3n2)cc1,48.8*,-1.8,9.4,-20.7,33.0,-29.9,19.5,31.1,4.9,-0.6
CCN(c1ccccc1)S(=O)(=O)c1ccc(OC)c(NC(=O)Cc2ccc(F)cc2)c1,103.6*,·,-1.4,13.7,-2.9,26.1,8.3,3.1,2.2,0.4
O=C(NCCc1ccc(F)cc1)C(=O)NCC1CCCN1S(=O)(=O)c1ccccc1 (configuration not stated),64.8*,·,16.3,-24.4,57.6*,3.9,27.3*,51.1*,10.2,14.4
C(=C\c1ccccc1)/CN1CCN(C(c2cc3ccccc3o2)c2nnnn2Cc2ccccc2)CC1 (configuration not stated),-1.7,·,-0.4,·,·,·,·,·,·,·
COc1cc(C)ccc1OCc1cc(C(=O)N2C[C@H]3CC[C@H]2C3)no1,102.4*,3.2,0.1,-4.3,12.5,-3.7,7.2,-0.4,2.0,0.3
CN1CCN(c2cc(-c3cccc(C(=O)O)c3)nc3ccnn23)CC1,-2.6,·,0.8,·,·,·,·,·,·,·
COCC1CN(CCc2ccc(F)cc2)S(=O)(=O)c2c(OCCN3C(=O)[C@@H]4[C@H](C3=O)[C@@H]3C=C[C@H]4C3)cccc2O1 (some centres not stated),63.0*,·,17.8,·,·,·,36.4*,58.2*,9.2,12.1
COc1ccc(NC(=O)c2ccc(-c3ccc(F)cc3)o2)cc1OC,35.2,·,12.3,·,·,·,·,·,·,·
Cc1ccc2nc(-c3ccsc3)c(NC3CCCC3)n2c1,1.2,3.3,-0.8,-28.1,29.8,-36.2,·,·,·,·
CCN(CC(=O)Nc1c(F)cccc1F)C(=O)CSc1ccccc1,96.9*,·,-2.0,-13.8,23.9,-0.4,3.1,-2.8,5.0,10.5
COc1cc(C=O)ccc1OCC(=O)Nc1cccc(S(=O)(=O)N(C)c2ccccc2)c1,62.6*,·,12.6,11.7,27.2,-11.1,34.9*,53.9*,9.5,8.1
Cc1ccc(-c2nc3ccccc3s2)cc1S(=O)(=O)N1CCOCC1,3.9,-3.9,11.4,-4.3,15.3,-20.4,·,·,·,·
Cc1ccc(C)c(N(CC(=O)Nc2ccccc2C(=O)NCc2ccco2)S(=O)(=O)c2ccccc2)c1,78.8*,-5.8,7.8,-10.5,48.1,-7.8,34.9*,58.0*,5.7,8.2
Cc1ccc(CNC(=S)NC2CCC(C(C)(C)C)CC2)cc1 (configuration not stated),6.3,-22.1,0.1,·,·,·,·,·,·,·
CN1CCN(c2ncnc3c2[nH]c2ccc(F)cc23)CC1,10.3,-9.2,10.5,-11.4,8.0,-14.6,·,·,·,·
O=C(NCc1ccccc1F)C1CC(=O)N(Cc2ccco2)C1 (configuration not stated),-14.8,·,5.5,·,·,·,·,·,·,·
COCCOC(=O)C1=C(C)OC(N)=C(C#N)C1c1cc2cccc(C)c2nc1Cl (configuration not stated),13.8,0.3,-0.6,-4.0,26.3,-28.0,·,·,·,·
O=C(O)C(Cc1ccccc1)N1C(=O)/C(=C/c2ccccc2)SC1=S (configuration not stated),-2.1,-12.0,2.6,-2.2,14.2,-4.0,·,·,·,·
COc1ccccc1N1CCN(c2nc3ccccc3nc2C(C#N)C(=O)OC(C)C)CC1 (configuration not stated),72.7*,-8.6,1.8,-18.9,47.7,-41.4,10.5,47.9,2.5,4.2
CCOC(=O)C1=C(C)NC(C)=C(C(=O)OCC)C1C(=O)OCC(=O)NC1(C#N)CCCCC1,62.7*,·,16.6,-28.5,1.6,-20.3,29.0*,54.5*,9.4,9.2
CCC(=O)N1Cc2cc(C(=O)NCC(F)(F)F)nc(-c3cccc(-c4cncnc4)c3)c2[C@H]1CCO,-7.6,·,1.8,·,·,·,·,·,·,·
COc1cc(NC(=O)C2(C)CCN2C(=O)C(C)C)cc(OC)c1OC (configuration not stated),-25.1,·,1.9,·,·,·,·,·,·,·
Cc1ccc(S(=O)(=O)NC(=O)ON=Cc2ccc3c(c2)OCO3)cc1,-6.9,·,0.7,·,·,·,·,·,·,·
SMILES,TAAR1 antag,GPR7 antag,TAAR1 ag,CHO parental Ca,OX1R antag-1,OX1R antag-2,nonsel antag count,TAAR1 ant conf,Ga16 ag counter,TAAR1 ag counter
CCCCCCCCN1C(=O)[C@@H](CC(=O)N2CCN(C(=O)C3CC3)CC2)C[C@@]2(C(=O)OC)C1=C[C@H](C1CCCC1)O[C@@H]2C,-20.9,·,-2.4,·,·,·,·,·,·,·
O=C(COC(=O)c1n[nH]c2ccccc12)NC1CCCCC1,7.7,·,2.5,-10.6,6.3,-8.1,·,·,·,·
Cc1c(C(=O)NCc2ccc(C(F)(F)F)cc2)sc(=O)n1Cc1ccc(S(=O)(=O)N(C)C)cc1,32.2,·,11.6,·,·,·,·,·,·,·
CCc1ccc(NC(=O)CCC(=O)N2CCSc3ccccc32)cc1,58.7*,-4.8,6.0,1.6,16.6,-24.5,24.8*,40.3,5.8,4.4
CCOc1ccc(CCn2c(-c3ccco3)nc3ccccc3c2=O)cc1OCC,57.8*,-10.7,12.8,-17.3,17.5,-22.3,30.9*,45.0,7.2,5.5
CC(C)Oc1ccccc1/C=N/NC(=O)C1CC1,103.8*,·,0.7,-5.3,15.4,-12.6,5.9,-6.8,4.7,8.2
CN(C(=O)c1ccccc1OCc1ccc(Cl)cc1)c1ccccc1,-24.8,-1.9,-0.9,-7.0,23.3,-14.3,·,·,·,·

# Bioassay records as filed in PubChem BioAssay.
